Results: ChEMBL document CHEMBL4689842, “EUbOPEN Chemogenomics Library wave 1” (2021)

System: U2OS
Assay: Multiplex assay against U2OS
Type: toxicity, cell-based
Details: human
Summary of the method: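 Per cents of healthy-nucleus cells form the tubulin, mitochondrial-mass and membrane-permeability phenotype values. Live cells were stained at seeding with Hoechst33342, BioTracker Green Microtubule Cytoskeleton Dye, MitoTracker Red and Annexin V Alexa Fluor 680. After compound addition they were imaged on a CQ1 microscope at 37°C and 5% CO2, and CellPathfinder machine-learning gating split them into Hoechst high-intensity objects or normal cells, normal cells into healthy, pyknosed or fragmented nuclei, and pyknosed cells into mitotic or apoptotic.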

[1] = 12 h, 1 µM, compound concentration 1 uM, replicate 1
[2] = 12 h, 1 µM, compound concentration 1 uM, replicate 2
[3] = 12 h, 10 µM, compound concentration 10 uM, replicate 1
[4] = 12 h, 10 µM, compound concentration 10 uM, replicate 2
[5] = 24 h, 1 µM, compound concentration 1 uM, replicate 1
[6] = 24 h, 1 µM, compound concentration 1 uM, replicate 2
[7] = 24 h, 10 µM, compound concentration 10 uM, replicate 1
[8] = 24 h, 10 µM, compound concentration 10 uM, replicate 2
[9] = 48 h, 1 µM, compound concentration 1 uM, replicate 1
[10] = 48 h, 1 µM, compound concentration 1 uM, replicate 2
[11] = 48 h, 10 µM, compound concentration 10 uM, replicate 1
[12] = 48 h, 10 µM, compound concentration 10 uM, replicate 2

COC(=O)C1=C(C)NC(C)=C(C(=O)OCCCN2CCC(c3ccccc3)(c3ccccc3)CC2)[C@H]1c1cccc([N+](=O)[O-])c1 [NIGULDIPINE]
Population Apoptotic (%) [1]: 64% | Population Fragmented Nuclei (%) [1]: 18% | Population Healthy Nuclei (%) [1]: 58% | Population Hoechst High Intensity Objects (%) [1]: 11% | Population Membrane Permeable-Phenotype (%) [1]: 53% | Population Mitochondria Different-Phenotype (%) [1]: 96% | Population Mitotic Cells (%) [1]: 36% | Population Normal (%) [1]: 88% | Population Pyknosed Nuclei (%) [1]: 23% | Population Tubulin-Different-Phenotype (%) [1]: 96% | Total Cell Count [1]: 893 | Population Apoptotic (%) [2]: 91% | Population Fragmented Nuclei (%) [2]: 6% | Population Healthy Nuclei (%) [2]: 78% | Population Hoechst High Intensity Objects (%) [2]: 9% | Population Membrane Permeable-Phenotype (%) [2]: 66% | Population Mitochondria Different-Phenotype (%) [2]: 100% | Population Mitotic Cells (%) [2]: 8% | Population Normal (%) [2]: 90% | Population Pyknosed Nuclei (%) [2]: 15% | Population Tubulin-Different-Phenotype (%) [2]: 100% | Total Cell Count [2]: 945 | Population Apoptotic (%) [3]: 73% | Population Fragmented Nuclei (%) [3]: 62% | Population Healthy Nuclei (%) [3]: 4% | Population Hoechst High Intensity Objects (%) [3]: 7% | Population Mitochondria Different-Phenotype (%) [3]: 100% | Population Mitotic Cells (%) [3]: 26% | Population Normal (%) [3]: 92% | Population Pyknosed Nuclei (%) [3]: 33% | Total Cell Count [3]: 122 | Population Apoptotic (%) [4]: 76% | Population Fragmented Nuclei (%) [4]: 67% | Population Healthy Nuclei (%) [4]: 3% | Population Hoechst High Intensity Objects (%) [4]: 12% | Population Membrane Permeable-Phenotype (%) [4]: 100% | Population Mitochondria Different-Phenotype (%) [4]: 50% | Population Mitotic Cells (%) [4]: 23% | Population Normal (%) [4]: 87% | Population Pyknosed Nuclei (%) [4]: 29% | Population Tubulin-Different-Phenotype (%) [4]: 100% | Total Cell Count [4]: 87 | Population Apoptotic (%) [5]: 76% | Population Fragmented Nuclei (%) [5]: 17% | Population Healthy Nuclei (%) [5]: 52% | Population Hoechst High Intensity Objects (%) [5]: 10% | Population Membrane Permeable-Phenotype (%) [5]: 76% | Population Mitochondria Different-Phenotype (%) [5]: 98% | Population Mitotic Cells (%) [5]: 23% | Population Normal (%) [5]: 89% | Population Pyknosed Nuclei (%) [5]: 30% | Total Cell Count [5]: 927 | Population Apoptotic (%) [6]: 77% | Population Fragmented Nuclei (%) [6]: 7% | Population Healthy Nuclei (%) [6]: 65% | Population Hoechst High Intensity Objects (%) [6]: 5% | Population Membrane Permeable-Phenotype (%) [6]: 96% | Population Mitochondria Different-Phenotype (%) [6]: 100% | Population Mitotic Cells (%) [6]: 22% | Population Normal (%) [6]: 94% | Population Pyknosed Nuclei (%) [6]: 27% | Population Tubulin-Different-Phenotype (%) [6]: 100% | Total Cell Count [6]: 948 | Population Apoptotic (%) [7]: 78% | Population Fragmented Nuclei (%) [7]: 69% | Population Healthy Nuclei (%) [7]: 2% | Population Hoechst High Intensity Objects (%) [7]: 14% | Population Membrane Permeable-Phenotype (%) [7]: 100% | Population Mitochondria Different-Phenotype (%) [7]: 100% | Population Mitotic Cells (%) [7]: 21% | Population Normal (%) [7]: 85% | Population Pyknosed Nuclei (%) [7]: 27% | Population Tubulin-Different-Phenotype (%) [7]: 100% | Total Cell Count [7]: 111 | Population Apoptotic (%) [8]: 100% | Population Fragmented Nuclei (%) [8]: 40% | Population Healthy Nuclei (%) [8]: 25% | Population Hoechst High Intensity Objects (%) [8]: 11% | Population Mitotic Cells (%) [8]: 0% | Population Normal (%) [8]: 88% | Population Pyknosed Nuclei (%) [8]: 33% | Total Cell Count [8]: 85 | Population Apoptotic (%) [9]: 78% | Population Fragmented Nuclei (%) [9]: 23% | Population Healthy Nuclei (%) [9]: 39% | Population Hoechst High Intensity Objects (%) [9]: 12% | Population Membrane Permeable-Phenotype (%) [9]: 82% | Population Mitochondria Different-Phenotype (%) [9]: 97% | Population Mitotic Cells (%) [9]: 21% | Population Normal (%) [9]: 87% | Population Pyknosed Nuclei (%) [9]: 36% | Population Tubulin-Different-Phenotype (%) [9]: 97% | Total Cell Count [9]: 922 | Population Apoptotic (%) [10]: 85% | Population Fragmented Nuclei (%) [10]: 15% | Population Healthy Nuclei (%) [10]: 54% | Population Hoechst High Intensity Objects (%) [10]: 5% | Population Membrane Permeable-Phenotype (%) [10]: 92% | Population Mitochondria Different-Phenotype (%) [10]: 100% | Population Mitotic Cells (%) [10]: 14% | Population Normal (%) [10]: 94% | Population Pyknosed Nuclei (%) [10]: 30% | Population Tubulin-Different-Phenotype (%) [10]: 100% | Total Cell Count [10]: 932 | Population Apoptotic (%) [11]: 81% | Population Fragmented Nuclei (%) [11]: 69% | Population Healthy Nuclei (%) [11]: 2% | Population Hoechst High Intensity Objects (%) [11]: 10% | Population Membrane Permeable-Phenotype (%) [11]: 100% | Population Mitochondria Different-Phenotype (%) [11]: 100% | Population Mitotic Cells (%) [11]: 18% | Population Normal (%) [11]: 89% | Population Pyknosed Nuclei (%) [11]: 28% | Population Tubulin-Different-Phenotype (%) [11]: 100% | Total Cell Count [11]: 116 | Population Apoptotic (%) [12]: 100% | Population Fragmented Nuclei (%) [12]: 17% | Population Healthy Nuclei (%) [12]: 28% | Population Hoechst High Intensity Objects (%) [12]: 18% | Population Mitochondria Different-Phenotype (%) [12]: 93% | Population Mitotic Cells (%) [12]: 0% | Population Normal (%) [12]: 81% | Population Pyknosed Nuclei (%) [12]: 53% | Total Cell Count [12]: 97
